# The list is not random: actives were taken first. Their share in the collection is about 5.8%.
# Pf Dd2 inh – P. falciparum Dd2 growth inhibitors, primary screen, SYBR Green fluorescence, single dose replicates; activity change, % at 10 µM; 72 h; stronger effect = lower value; AID 1159554, 2015; hit rate 2.3% among 94,000; in the data active = activity change below about -80%; inconclusive = no clear call, values can overlap the other calls
# GASC1 inh – inhibitors of GASC-1 (KDM4C) histone demethylase, primary screen, biochemical, single concentration HTS. Lysine-specific demethylase 4C (Homo sapiens), Q9H3R0. GST-KDM4C 2-372, H3K9me3 peptide, LANCE TR-FRET. inhibition, % at 12.5 µM. hit rate 0.15% among 96,000;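 active = mean replicate inhibition above about 25%, with at least 55% of replicates also reaching it, limit read from the data, passing the limit was not always enough; inconclusive = only one of those two conditions met; inactive = neither condition met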
#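 System: N-terminal GST-fused human GASC-1 (KDM4C) fragment, residues 2-372 / Amount: 10 nM GST-KDM4C in enzyme reaction / Also added: H3K9me3 peptide with Fe(II)/2OG / Times: 30 min demethylation and 1 h detection at room temperature / Signal: LANCE TR-FRET / Read-out basis: Fall in 671/618 emission ratio as inhibition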
# IDH1 mut inh – inhibitors of IDH1 R132H reductase, primary screen, biochemical, plate reader, single point; diaphorase/resazurin fluorescence, 60 min; hit rate 0.18% among 70,000; Isocitrate dehydrogenase [NADP] cytoplasmic (Homo sapiens), O75874; inhibition, % at 10 µM; AID 624101, 2012; in the data active = inhibition above about 34%; inconclusive = no clear call, values can overlap the other calls; inactive = below about 11%;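 note: 0% = DMSO and 100% = no enzyme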
# Target sequence (O75874 whole entry R132H): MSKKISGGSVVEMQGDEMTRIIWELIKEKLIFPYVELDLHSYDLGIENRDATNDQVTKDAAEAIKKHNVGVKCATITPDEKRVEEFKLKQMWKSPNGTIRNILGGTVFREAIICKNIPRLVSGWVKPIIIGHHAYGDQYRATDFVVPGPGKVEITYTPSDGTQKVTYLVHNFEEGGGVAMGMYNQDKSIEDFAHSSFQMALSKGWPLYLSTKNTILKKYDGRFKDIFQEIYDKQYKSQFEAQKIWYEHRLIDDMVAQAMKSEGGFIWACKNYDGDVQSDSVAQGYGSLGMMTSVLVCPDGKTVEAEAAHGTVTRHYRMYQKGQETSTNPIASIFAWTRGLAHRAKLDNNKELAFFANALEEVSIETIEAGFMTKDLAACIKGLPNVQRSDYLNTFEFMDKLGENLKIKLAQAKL
# T cruzi growth-1 – T. cruzi intracellular proliferation inhibitors, primary screen, cell-based, beta-gal Tulahuen parasites, NIH3T3 host, luminescence; T. cruzi beta-gal in NIH3T3, GalScreen luminescence, 90 h; inhibition, % at 8.34 µM; hit rate 5.9% among 77,000; AID 624255, 2012;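 active = mean inhibition above about 93%, with at least 55% of replicates each passing it, limit read from the data, passing the limit was not always enough; inconclusive = only one of those two conditions holds; inactive = neither condition holds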
# T cruzi growth-2 – T. cruzi intracellular proliferation inhibitors, confirmation, cell-based, NIH3T3 host, beta-gal parasite, luminescence, cherry-pick | shares compounds with T cruzi growth-1 | T. cruzi beta-gal in NIH3T3, GalScreen luminescence, 90 h | inhibition, % at 8.35 µM | hit rate 72% among 5,600;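 active = mean replicate inhibition above about 95% and at least 55% of replicates individually reaching it, limit read from the data; inconclusive = only one of the two criteria is met; inactive = neither criterion is met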
# T cruzi growth-3 – inhibitors of intracellular T. cruzi replication, confirmation, NIH3T3 host cells, beta-gal parasites, cherry-pick, set 2 | shares compounds with T cruzi growth-1 | T. cruzi beta-gal in NIH3T3, GalScreen luminescence, 90 h | inhibition, % at 2.09 µM | hit rate 21% among 5,600;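 active = mean inhibition above about 95%, with at least 55% of replicates also reaching it, limit read from the data; inconclusive = meets just one of the two conditions; inactive = meets neither condition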;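 note: plate controls were neutral control median for no effect and positive control median for full effect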
# NIH3T3 tox – cytotoxicity in mouse NIH/3T3 fibroblasts, confirmation, cytotoxicity control for T. cruzi proliferation inhibitor project, cell-based, cherry-pick, single point; shares compounds with T cruzi growth-1; NIH/3T3 viability, CellTiter-Glo ATP luminescence, 90 h; cytotoxicity (signal decrease), % at 8.35 µM; hit rate 14% among 5,600; AID 651742, 2012;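 active = mean signal decrease across replicates above about 35% based on untreated-well scatter, with enough replicates individually passing, limit read from the data; inconclusive = no rule stated though some were filed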;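 note: 0% = median of neutral control wells and 100% = median of positive control wells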
# NIH3T3 tox 2 – NIH/3T3 fibroblast cytotoxicity, confirmation, cytotoxicity control, cell-based, cherry-pick, single point, set 2; shares compounds with T cruzi growth-1; NIH/3T3 viability, CellTiter-Glo ATP luminescence, 90 h; inhibition, % at 24.9 µM; hit rate 56% among 5,600;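 active = mean loss of cell viability signal at or above a set limit, and enough replicates individually reaching it; inconclusive = meets only the mean limit or only the replicate share; inactive = meets neither condition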;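 note: 0% = median of neutral control wells and 100% = median of positive control wells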
# Starred values were filed as active, the others as inactive; ? = inconclusive; · = no result given.
SMILES,Pf Dd2 inh,GASC1 inh,IDH1 mut inh,T cruzi growth-1,T cruzi growth-2,T cruzi growth-3,NIH3T3 tox,NIH3T3 tox 2
O=C(O)CC(C(=O)Nc1ccc(Cl)cc1)N1CCCCC1 (configuration not stated),·,·,0,·,·,·,·,·
C[C@@H]1CCCCO[C@H](CN(C)S(=O)(=O)c2ccc(F)cc2)[C@H](C)CN([C@H](C)CO)C(=O)c2cc(NS(=O)(=O)c3ccccc3)ccc2O1,-46,-2,·,104*,114*,79,18,7
COc1ccc(CNC(=O)c2cc3c(c(-c4cccc(-c5cccc(C#N)c5)c4)n2)[C@@H](CCO)N([S@](=O)C(C)(C)C)C3)cc1,-73,-7,0,?,107*,100*,19,45*
C=C1CCC2(C(=O)OC3OC(CO)C(O)C(O)C3O)CCC3(C)C(=CCC4C5(C)CC(O)C(OC6OCC(O)C(O)C6OC6OC(CO)C(O)C(O)C6O)C(C)(CO)C5CCC43C)C2C1 (configuration not stated),·,·,0,·,·,·,·,·
C[C@H](CO)N1C[C@H](C)[C@H](CN(C)Cc2ccc(C(F)(F)F)cc2)Oc2ccc(NC(=O)Nc3cccc4ccccc34)cc2C1=O,8,8,-2,49,·,·,·,·
O=C(CSc1nnc(-c2ccncc2)n1-c1ccc(Cl)cc1)Nc1ccccc1-c1ccccc1,·,·,0,·,·,·,·,·
COc1ccc(S(=O)(=O)N(C)CC(=O)Nc2cc([N+](=O)[O-])ccc2C)cc1C,·,·,0,·,·,·,·,·
C[C@@H]1CCCCO[C@H](CN(C)S(=O)(=O)c2ccc(F)cc2)[C@@H](C)CN([C@@H](C)CO)C(=O)c2cc(NS(=O)(=O)c3ccc(F)cc3)ccc2O1,-70,-1,0,111*,103*,62,-4,19
COC(=O)C1=CO[C@@H](O[C@@H]2O[C@H](CO)[C@@H](O)[C@H](O)[C@H]2O)[C@H]2[C@]1(O)[C@H](O)C[C@]2(C)O,·,·,0,·,·,·,·,·
C[C@@H]1CN([C@@H](C)CO)C(=O)c2cccc(NC(=O)C3CCOCC3)c2O[C@H]1CN(C)C(=O)Nc1ccc(C(F)(F)F)cc1,9,-1,2,99*,-42,17,4,29*
OC[C@H]1Nc2ccc(-c3cccc(F)c3)cc2[C@@H]2[C@H]1CCN2Cc1ccc(F)cc1,-90*,-1,·,111*,?,112*,51*,105*
C[C@H](CO)N1C[C@H](C)[C@H](CN(C)Cc2ccc(-c3ccccc3)cc2)Oc2ccc(NC(=O)NC3CCCCC3)cc2C1=O,13,-2,-1,111*,104*,19,13,47*
O=C(Nc1cccc(F)c1)N1CCCCN2[C@H](CO)[C@H](c3ccc(C#Cc4cccnc4)cc3)[C@H]2C1,-54,-1,·,96*,108*,48,22,103*
COc1ccccc1C#Cc1ccc([C@@H]2[C@@H](C#N)N(C(=O)C3CCCC3)[C@@H]2CO)cc1,-63,-7,·,·,·,·,·,·
O=C(C[C@H]1CC[C@H]2[C@@H](COC[C@H](O)CN2Cc2ccc(Oc3ccccc3)cc2)O1)N1CCN(c2ccccc2)CC1,-52,0,·,134*,105*,44,7,38*
Cc1cccc(S(=O)(=O)N2CCCCN3[C@H](CO)[C@H](c4ccc(C#C[C@H](C)O)cc4)[C@@H]3C2)c1,-30,-1,·,74,·,·,·,·
C[C@@H]1CN([C@@H](C)CO)C(=O)c2cc(NC(=O)Nc3ccc(C(F)(F)F)cc3)ccc2O[C@@H](C)CCCCO[C@H]1CN(C)S(=O)(=O)c1ccccc1,-49,0,·,109*,103*,114*,14,16
C[C@H](CO)N1C[C@H](C)[C@@H](CN(C)C(=O)Nc2ccc(F)cc2)OCCCC[C@H](C)Oc2ccc(NC(=O)Cc3ccccc3)cc2C1=O,-67,-2,·,98*,?,45,-14,4
COc1ccc(C#Cc2ccc([C@@H]3[C@H]4CN(C(=O)Nc5ccccc5)CCCCN4[C@H]3CO)cc2)cc1,-70,-1,·,106*,92,94,94*,106*
C[C@H]1CCCCO[C@H](CN(C)Cc2ccc(C(F)(F)F)cc2)[C@@H](C)CN([C@@H](C)CO)C(=O)c2cc(NC(=O)Nc3ccc(F)cc3)ccc2O1,-2,-1,·,91,·,·,·,·
C[C@@H]1CCCCO[C@H](CN(C)C(=O)c2ccccc2)[C@@H](C)CN([C@H](C)CO)C(=O)c2cc(NC(=O)Nc3ccc(C(F)(F)F)cc3)ccc2O1,1,0,-2,?,106*,59,5,33*
C[C@H](CO)N1C[C@H](C)[C@@H](CN(C)Cc2ccccc2F)Oc2ncc(/C=C/c3ccccc3)cc2C1=O,-45,0,0,120*,108*,87,-22,104*
Cc1ccc(NC(=O)C(C)NS(=O)(=O)c2ccc(F)cc2)c(C)c1 (configuration not stated),·,·,0,·,·,·,·,·
COc1ccc(C#Cc2ccc([C@@H]3[C@H]4CN(C(=O)c5ccncc5)CCCCN4[C@H]3CO)cc2)cc1,-27,-1,·,89,·,·,·,·
Cc1noc(C)c1S(=O)(=O)N(C)C[C@@H]1OCCCC[C@@H](C)Oc2ccc(NC(=O)Nc3ccc4c(c3)OCO4)cc2C(=O)N([C@@H](C)CO)C[C@@H]1C,-36,1,·,58,·,·,·,·
C[C@@H]1CN([C@@H](C)CO)S(=O)(=O)c2ccc(C3=CCCC3)cc2O[C@H]1CN(C)Cc1cccnc1,-12,0,77*,?,105*,99*,47*,46*
C[C@@H]1CN([C@H](C)CO)C(=O)c2cc(NC(=O)Nc3ccc4c(c3)OCO4)ccc2O[C@@H](C)CCCCO[C@H]1CN(C)S(=O)(=O)c1ccc(Cl)cc1,-76,-1,0,101*,108*,43,-13,-10
O=C(c1ccc(F)cc1)N1CCCCN2[C@H](CO)[C@@H](c3ccc(/C=C/c4ccccc4)cc3)[C@@H]2C1,1,-1,·,72,·,·,·,·
CCOC(=O)Nc1ccc2c(c1)N(C(=O)CN1CCOCC1)c1ccccc1CC2,·,·,0,·,·,·,·,·
C[C@H](CO)N1C[C@H](C)[C@@H](CN(C)C(=O)C2CCCCC2)OCCCC[C@H](C)Oc2ccc(NC(=O)Nc3ccc(C(F)(F)F)cc3)cc2C1=O,-28,0,2,120*,97*,110*,4,19
